Laboratory results reported in ChEMBL document CHEMBL3785029, “Synthesis and Characterization of Fatty Acid Conjugates of Niacin and Salicylic Acid” (J Med Chem, 2016).

How the values were obtained:
[1] = tested on: Plasma; experiment: Drug metabolism in Sprague-Dawley rat plasma assessed as nicotinuric acid formation at 300 mg/kg, qd administered through oral gavage for 7 days measured 2 hrs post last dose by LC/MS/MS analysis; format: ADME, organism-based; conditions: in vivo
[2] = biological target: T1, Fatty-acid amide hydrolase 1 (Homo sapiens, UniProt O00519); experiment: Drug metabolism assessed as human recombinant N-terminal FLAG/C-terminal His-tagged FAAH1 (32 to 579 residues)-mediated compound hydrolysis by measuring release of EPA at 25 uM by LC/MS-MS analysis; format: ADME; conditions: TDE = time-dependent effect
T1 sequence (O00519 whole entry): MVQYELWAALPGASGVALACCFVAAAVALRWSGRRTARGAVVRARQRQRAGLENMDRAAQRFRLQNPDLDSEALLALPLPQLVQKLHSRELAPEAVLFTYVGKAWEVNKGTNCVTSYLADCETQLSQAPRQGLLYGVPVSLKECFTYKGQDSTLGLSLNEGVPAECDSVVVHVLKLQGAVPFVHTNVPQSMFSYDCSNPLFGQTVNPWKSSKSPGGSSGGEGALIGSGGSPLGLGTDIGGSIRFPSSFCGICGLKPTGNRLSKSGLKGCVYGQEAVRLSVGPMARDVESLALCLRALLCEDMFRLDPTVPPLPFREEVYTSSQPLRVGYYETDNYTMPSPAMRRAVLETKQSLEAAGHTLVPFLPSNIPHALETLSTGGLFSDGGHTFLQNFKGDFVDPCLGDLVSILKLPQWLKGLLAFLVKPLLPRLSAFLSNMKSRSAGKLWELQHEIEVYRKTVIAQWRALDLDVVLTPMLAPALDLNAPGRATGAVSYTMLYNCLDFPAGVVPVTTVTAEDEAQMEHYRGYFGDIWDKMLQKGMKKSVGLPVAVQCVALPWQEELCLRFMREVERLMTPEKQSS

[3] = tested on: Rattus norvegicus; experiment: Cmax in portal vein cannulated Sprague-Dawley rat assessed nicotinuric acid at 30 mg/kg, po measured up to 140 mins; format: ADME, organism-based; design: dose 30 mg/kg, route oral; conditions: in vivo
Summary of the method: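 Sprague Dawley rats surgically fitted with indwelling jugular vein and portal vein cannulas; oral dosing, then serial blood draws from both portal and jugular veins at 10, 20, 40 min and 1, 2, 4, 6 hr post dose; plasma analysed for parent and metabolites by LC/MS/MS.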

[4] = biological target: T1, Fatty-acid amide hydrolase 1; experiment: Drug metabolism in human HepG2 cells assessed as FAAH-mediated compound hydrolysis by measuring level of EPA at 50 uM by LC/MS-MS analysis; format: ADME, cell-based; conditions: hepg2, 50 µM, TDE = time-dependent effect
[5] = tested on: Liver; experiment: Drug uptake in Sprague-Dawley rat liver at 300 mg/kg, po administered for 14 days followed by 7 day washout cycle measured on day 21; format: ADME, organism-based; conditions: in vivo
[6] = tested on: Plasma; experiment: Drug metabolism in Sprague-Dawley rat plasma assessed as salicylic acid formation at 300 mg/kg, po administered for 7 days measured 4 hrs post dose on day 7; format: ADME, organism-based; conditions: in vivo
Summary of the method: (§1)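 Male Sprague Dawley rats, groups of 4, dosed orally at 300 mg/kg once daily for 14 days. Animals killed on days 1, 3, 7 and 14, with plasma, brain, epididymal fat, liver and muscle taken 4 hr after dosing. Parent, salicylic acid and salicyluric acid were measured.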

[7] = tested on: Rattus norvegicus; experiment: Cmax in Sprague-Dawley rat assessed as salicylate-linker metabolite N-(2-aminoethyl)-2-hydroxy-benzamide at 300 mg/kg, po measured up to 24 hrs post dose; format: ADME, organism-based; design: dose 300 mg/kg, route oral; conditions: in vivo
Summary of the method: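 Single oral dose of 300 mg/kg to Sprague Dawley rats. Plasma collected at 0, 0.5, 1, 2, 4, 8 and 24 hr. Analytes were the parent, the salicylate-linker and linker-DHA metabolites, salicylic acid and salicyluric acid; Cmax and AUClast derived.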

[8] = tested on: Plasma; experiment: Drug metabolism in Sprague-Dawley rat plasma assessed as salicyluric acid formation at 300 mg/kg, po administered for 14 days followed by 7 day washout cycle measured on day 21; format: ADME, organism-based; conditions: in vivo
[9] = tested on: Brain; experiment: Drug metabolism in Sprague-Dawley rat brain assessed as salicyluric acid formation at 300 mg/kg, po administered for 7 days measured 4 hrs post dose on day 7; format: ADME, organism-based; conditions: in vivo; summary of the method: as §1

Structure (SMILES)	Drug metabolism [1] [ng/mL]	Drug metabolism [2]	Cmax [3] [ng/mL]	Drug metabolism [4]	Drug uptake [5]	Drug metabolism [6] [ng/mL]	Cmax [7] [ng/mL]	Drug metabolism [8]	Drug metabolism [9] [ng/g]
CC/C=C\C/C=C\C/C=C\C/C=C\C/C=C\CCCC(=O)NCCNC(=O)c1cccnc1	3220	tde	125	tde					
CC/C=C\C/C=C\C/C=C\C/C=C\C/C=C\C/C=C\CCC(=O)NCCNC(=O)c1ccccc1O [EDASALONEXENT]					Not Active	154.2	484	metabolite_notdetected	114.43
